Assay outcomes from PubChem.
T cruzi growth-1: inhibitors of T. cruzi proliferation; T. cruzi beta-gal in NIH3T3, GalScreen luminescence, 90 h; inhibition, % at 8.34 µM; actives 5.9% (n = 77,000); AID 624255;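 active = mean inhibition above about 93%, with at least 55% of replicates each passing it, limit read from the data, passing the limit was not always enough; inconclusive = only one of those two conditions holds; inactive = neither condition holds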
IDH1 mut inh: inhibitors of human IDH1 R132H; O75874; IDH1 R132H reductase, diaphorase/resazurin fluorescence, 60 min; inhibition, % at 10 µM; actives 0.18% (n = 70,000); AID 624101; in the data active = inhibition above about 34%; inconclusive = no clear call, values can overlap the other calls; inactive = below about 11%;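 also: 0% = DMSO and 100% = no enzyme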
Target sequence (O75874 whole entry R132H): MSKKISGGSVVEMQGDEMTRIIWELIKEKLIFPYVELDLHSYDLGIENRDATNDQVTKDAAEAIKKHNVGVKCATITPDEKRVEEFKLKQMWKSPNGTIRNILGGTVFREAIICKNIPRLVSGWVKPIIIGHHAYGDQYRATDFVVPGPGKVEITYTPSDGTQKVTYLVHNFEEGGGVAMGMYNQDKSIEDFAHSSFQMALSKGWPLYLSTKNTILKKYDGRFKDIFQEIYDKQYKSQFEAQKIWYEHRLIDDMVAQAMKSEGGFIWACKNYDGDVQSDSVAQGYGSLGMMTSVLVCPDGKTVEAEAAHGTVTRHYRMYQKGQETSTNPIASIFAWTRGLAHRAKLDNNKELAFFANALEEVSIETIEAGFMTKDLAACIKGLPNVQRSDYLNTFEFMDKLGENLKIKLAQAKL
Pf Dd2 growth: blocks growth of Plasmodium falciparum Dd2 parasites; P. falciparum Dd2 growth, SYBR Green, 72 h; stronger effect = lower value; activity change, % at 10 µM; actives 2.3% (n = 94,000); in the data active = activity change below about -80%; inconclusive = no clear call, values can overlap the other calls
KDM4C inh: blocks human GASC-1 (KDM4C) demethylase activity; inhibition, % at 12.5 µM; GST-KDM4C 2-372, H3K9me3 peptide, LANCE TR-FRET; Q9H3R0; actives 0.15% (n = 96,000);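 active = mean replicate inhibition above about 25%, with at least 55% of replicates also reaching it, limit read from the data, passing the limit was not always enough; inconclusive = only one of those two conditions met; inactive = neither condition met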
Target sequence (Q9H3R0 2-372 limits assumed): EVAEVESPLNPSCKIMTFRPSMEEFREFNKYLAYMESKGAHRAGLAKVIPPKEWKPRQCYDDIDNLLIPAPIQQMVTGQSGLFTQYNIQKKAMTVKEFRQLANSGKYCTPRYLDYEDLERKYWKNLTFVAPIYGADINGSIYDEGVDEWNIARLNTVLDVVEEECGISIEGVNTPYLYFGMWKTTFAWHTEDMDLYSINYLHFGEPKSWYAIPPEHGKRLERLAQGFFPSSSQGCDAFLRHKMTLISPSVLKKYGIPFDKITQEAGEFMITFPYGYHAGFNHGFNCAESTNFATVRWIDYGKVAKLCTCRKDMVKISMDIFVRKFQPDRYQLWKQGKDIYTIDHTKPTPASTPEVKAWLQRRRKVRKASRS
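reagent = H3K9me3 peptide substrate, Fe(II), 2-oxoglutarate | system = GST-tagged GASC-1 (JMJD2C) catalytic fragment, aa 2-372 | amount = enzyme final amount 10 nM | read-out = Fall in 671/618 emission ratio as inhibition | medium = HEPES buffer, pH 7.5, plus ascorbate | schedule = 30 min reaction, 60 min detection, RT | measured by = LANCE TR-FRET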
T cruzi growth-2: Trypanosoma cruzi proliferation inhibition; shares compounds with T cruzi growth-1; T. cruzi beta-gal in NIH3T3, GalScreen luminescence, 90 h; inhibition, % at 8.35 µM; actives 72% (n = 5,600);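 active = mean replicate inhibition above about 95% and at least 55% of replicates individually reaching it, limit read from the data; inconclusive = only one of the two criteria is met; inactive = neither criterion is met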
T cruzi growth-3: Trypanosoma cruzi proliferation inhibition. AID 651740. actives 21% (n = 5,600). T. cruzi beta-gal in NIH3T3, GalScreen luminescence, 90 h. inhibition, % at 2.09 µM. shares compounds with T cruzi growth-1;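 active = mean inhibition above about 95%, with at least 55% of replicates also reaching it, limit read from the data; inconclusive = meets just one of the two conditions; inactive = meets neither condition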;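 also: plate controls were neutral control median for no effect and positive control median for full effect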
3T3 cytotox: cytotoxicity in mouse NIH/3T3 fibroblasts. cytotoxicity (signal decrease), % at 8.35 µM. actives 14% (n = 5,600). shares compounds with T cruzi growth-1. NIH/3T3 viability, CellTiter-Glo ATP luminescence, 90 h;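 active = mean signal decrease across replicates above about 35% based on untreated-well scatter, with enough replicates individually passing, limit read from the data; inconclusive = no rule stated though some were filed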;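 also: 0% = median of neutral control wells and 100% = median of positive control wells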
3T3 cytotox 2: NIH/3T3 (mouse) viability loss; shares compounds with T cruzi growth-1; NIH/3T3 viability, CellTiter-Glo ATP luminescence, 90 h; inhibition, % at 24.9 µM; actives 56% (n = 5,600);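 active = mean loss of cell viability signal at or above a set limit, and enough replicates individually reaching it; inconclusive = meets only the mean limit or only the replicate share; inactive = meets neither condition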;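 also: 0% = median of neutral control wells and 100% = median of positive control wells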
* = called active by the depositor; ? = inconclusive; . = not tested or not shown. Only some compounds are listed: those with a hit (about 5.9% of all), similar ones and a draw of the others.

SMILES | T cruzi growth-1 | IDH1 mut inh | Pf Dd2 growth | KDM4C inh | T cruzi growth-2 | T cruzi growth-3 | 3T3 cytotox | 3T3 cytotox 2
C[C@@H]1CN([C@H](C)CO)C(=O)CCCn2cc(nn2)CO[C@@H]1CN(C)C(=O)Nc1cccc(F)c1 | 11.2 | . | 9.0 | -0.5 | . | . | . | .
O=C(O)C1OC(c2cccc(Cl)c2)=NC12CC2 (stereo unspecified) | . | 0.3 | . | . | . | . | . | .
COc1ccccc1C(=O)NC1(C(F)(F)F)C(=O)N(Cc2ccco2)C2=C1C(=O)CC(C)(C)C2 (stereo unspecified) | . | 0.1 | . | . | . | . | . | .
CC(=O)c1cccc(NC(=S)NCCn2cc(Cl)cn2)c1 | . | 0.5 | . | . | . | . | . | .
COc1ccccc1S(=O)(=O)N(C)C[C@@H]1Oc2cc(/C=C/c3ccccc3)ccc2S(=O)(=O)N([C@@H](C)CO)C[C@H]1C | 127.7* | -4.5 | ? | 1.1 | 102.2* | 106.4* | 65.1* | 62.1*
N#C[C@H]1[C@@H](c2ccc(C3=CCCC3)cc2)[C@@H](CO)N1C(=O)NC1CCCCC1 | . | . | -27.4 | 0.0 | . | . | . | .
c1cc(-c2ccc(C3[C@@H]4CN(Cc5nccs5)C[C@H]3N4)cc2)ccn1 (stereo partly specified) | . | . | -74.0 | -0.2 | . | . | . | .
COc1ccc(NC(=O)Nc2cccc3c2O[C@@H](CN(C)Cc2ccc(C(=O)O)cc2)[C@@H](C)CN([C@H](C)CO)C3=O)cc1 | 101.6* | -0.5 | 0.9 | 0.7 | -19.5 | -17.7 | 6.3 | -9.6
CCCC#Cc1ccc([C@H]2[C@@H](CO)N(C(=O)C3CCC3)[C@H]2C#N)cc1 | . | . | -14.9 | -2.4 | . | . | . | .
CC(C)(C)OC(=O)N1CCC[C@H]1/C=N/NC(=O)CCCCCC(=O)NO | . | 0.2 | . | . | . | . | . | .
C[C@H](CO)N1C[C@H](C)[C@@H](CN(C)Cc2ccc(-c3ccccc3)cc2)Oc2ccc(NC(=O)Nc3ccc(F)cc3)cc2C1=O | 11.0 | 0.4 | 18.1 | 1.0 | . | . | . | .
O=C(c1ccc(F)cc1)N1CCCCN2[C@@H](CO)[C@@H](c3ccc(/C=C/c4ccccc4)cc3)[C@@H]2C1 | 112.4* | . | -56.5 | -0.7 | 98.0* | 62.6 | 87.6* | 103.8*
COc1cccc(N(CC(=O)Nc2cccc(Cl)c2)S(C)(=O)=O)c1 | . | 0.4 | . | . | . | . | . | .
C[C@H](CO)N1C[C@H](C)[C@H](CN(C)S(C)(=O)=O)Oc2cc(C3=CCCCC3)ccc2S1(=O)=O | 88.2 | . | 29.0 | -0.5 | . | . | . | .
N#C[C@@H]1[C@@H](c2ccc(/C=C/c3ccccc3)cc2)[C@@H](CO)N1C(=O)C1CCCCC1 | 102.3* | . | -23.6 | 0.1 | ? | 58.0 | 5.2 | 26.1
COc1ccc(S(=O)(=O)Nc2ccc3c(c2)C(=O)N([C@@H](C)CO)C[C@@H](C)[C@H](CN(C)S(=O)(=O)c2ccc(Cl)cc2)OCCCC[C@H](C)O3)cc1 | 99.7* | 0.5 | -63.7 | -1.3 | 108.3* | 89.7 | -0.8 | 2.8
C[C@@H]1CCCCO[C@@H](CN(C)Cc2ccc(Cl)c(Cl)c2)[C@@H](C)CN([C@H](C)CO)C(=O)c2cc(NS(=O)(=O)c3cccs3)ccc2O1 | 114.9* | 1.4 | 4.3 | -0.8 | 96.7* | 83.5 | -3.7 | 49.5*
CC(C)CC#Cc1cnc2c(c1)C(=O)N([C@@H](C)CO)C[C@@H](C)[C@@H](CN(C)Cc1ccc3c(c1)OCO3)O2 | 101.1* | 5.2 | -53.6 | 4.0 | 105.4* | 76.8 | 32.6 | 92.5*
O=C(c1ccccn1)N1CC[C@H]2[C@H](CO)Nc3ccc(C#Cc4cccnc4)cc3[C@H]21 | 77.3 | . | -19.8 | -2.3 | . | . | . | .
CC(C(=O)Nc1ccccc1Cl)N(c1ccc(Cl)cc1)S(C)(=O)=O (stereo unspecified) | . | -0.5 | . | . | . | . | . | .
O=C(c1ccc(F)cc1)N1CCCCN2[C@H](CO)[C@H](c3ccc(/C=C/c4ccccc4)cc3)[C@H]2C1 | 60.9 | . | -46.5 | -1.2 | . | . | . | .
CCc1cccc(C)c1NC(=O)CSc1nc2cc(C)cc(-n3nc4ccccc4n3)c2o1 | . | -0.1 | . | . | . | . | . | .
Cn1cnc(S(=O)(=O)N2CCCCN3[C@H](CO)[C@@H](c4ccc(-c5cccc(F)c5)cc4)[C@@H]3C2)c1 | 103.4* | . | 41.4 | -0.5 | 103.6* | 0.7 | 21.7 | 64.1*
CN1C(=O)c2ccc(NC(=O)CCn3cnc4ccccc4c3=O)cc2C1=O | . | 0.7 | . | . | . | . | . | .
COC(=O)c1cc(OC)c(OC)cc1NC(=O)C(C)Oc1ccccc1C (stereo unspecified) | . | 0.0 | . | . | . | . | . | .
SMILES | T cruzi growth-1 | IDH1 mut inh | Pf Dd2 growth | KDM4C inh | T cruzi growth-2 | T cruzi growth-3 | 3T3 cytotox | 3T3 cytotox 2
C[C@@H]1CN([C@@H](C)CO)C(=O)c2cccc(NC(=O)Nc3ccc(F)cc3)c2O[C@H]1CN(C)Cc1ccc(Oc2ccccc2)cc1 | ? | 3.1 | -1.9 | -2.6 | 96.1* | 93.8 | -4.3 | 54.7*
COC(=O)CCCCCCC(=O)N/N=C/CC1=C(C)CCCC1(C)C | . | -0.1 | . | . | . | . | . | .
C[C@@H]1CN([C@H](C)CO)C(=O)Cc2cc(N(C)C)ccc2O[C@H]1CN(C)Cc1ccc(C(F)(F)F)cc1 | 108.0* | -3.0 | 40.9 | -0.1 | 89.5 | 64.2 | 3.7 | 14.3
COc1ccc(C(=O)CSc2ncn(-c3ccccc3)n2)cc1OC | . | -0.1 | . | . | . | . | . | .
CCCC#Cc1ccc([C@@H]2[C@H]3CN(Cc4ccncc4)CCCCN3[C@H]2CO)cc1 | ? | . | -69.8 | 1.9 | 96.5* | 17.2 | 36.6* | 105.7*
CN(C)C=NC(=O)c1ccc(-c2cccs2)s1 | . | -0.5 | . | . | . | . | . | .
Cc1ccccc1-c1ccc([C@H]2[C@@H](CO)N3CCCCN(C(=O)c4cccnc4)C[C@H]23)cc1 | 99.1* | . | 26.3 | -1.0 | 97.0* | 47.4 | 17.8 | 9.4
C[C@@H]1CCCCO[C@H](CN(C)C(=O)Nc2cccc3ccccc23)[C@@H](C)CN([C@H](C)CO)C(=O)c2cc(NC(=O)Cc3ccccc3)ccc2O1 | 23.2 | -0.3 | -39.4 | -1.5 | . | . | . | .
COc1ccc(CN(C)C[C@H]2OCCCC[C@H](C)Oc3ccc(NC(=O)Nc4ccc(C(F)(F)F)cc4)cc3C(=O)N([C@H](C)CO)C[C@@H]2C)cc1 | 52.2 | 1.2 | -36.7 | -3.4 | . | . | . | .
